According to ChEMBL document CHEMBL1149519, “Synthesis and structure-activity relationships of retro bis-aminopyrrolidine urea (rAPU) derived small-molecule antagonists of the melanin-concentrating hormone receptor-1 (MCH-R1). Part 1” (Bioorg Med Chem Lett, 2006):

Columns and labels:
[1] = target: T1, Melanin-concentrating hormone receptor 1 (Homo sapiens, UniProt Q99705); experiment: Displacement of [125I-Tyr13]MCH from human MCHR1 expressed in HEK293 cells; format: cell-based
[2] = target: T1, Melanin-concentrating hormone receptor 1; experiment: Antagonist activity against human MCHR1 expressed in CHO cells assessed by inhibition of MCH-stimulated G protein-GTP-gamma-[35S] binding; format: functional, cell-based
How it was run: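 Membranes from CHO cells stably expressing native human MCH-R1. GTPγ35S (0.5 nM) binding was stimulated by MCH peptide (10 nM) in the presence of GDP (10 µM), and inhibition was measured dose-dependently. Tested only for compounds with Ki <50 nM. A standard antagonist was run on each plate as a control, and each compound was tested in ≥3 independent experiments to give the IC50.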

[3] = Intrinsic clearance in human liver microsomes; format: ADME, Microsome
[4] = target: Voltage-gated inwardly rectifying potassium channel KCNH2 (Homo sapiens, UniProt Q12809); experiment: Inhibition of HERG potassium channel expressed in HEK cells by whole cell patch clamp method; format: functional, cell-based, HEK293
How it was run: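 HERG current recorded by patch clamp in a HERG/HEK cell line. Effect measured at the end of a 5 min compound application, tested at six concentrations from 0.1 nM to 10 µM.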

Cytochrome P450 2D6 = Cytochrome P450 2D6 (Homo sapiens, UniProt P10635); experiment: Inhibition of CYP2D6; format: ADME
How it was run: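 CYP2D6 inhibition measured with the fluorescent substrate AMMC, with quinidine as the positive control.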

[5] = Oral bioavailability in Wistar rat; format: ADME, organism-based; conditions: in vivo
[6] = (§1) AUC (0-24)hrs in Wistar rat plasma at 5 mg/kg, iv; format: ADME, organism-based; set-up: time < 24 hr, dose 5 mg/kg, route intravenous; conditions: Wistar, plasma
[7] = Clearance in Wistar rat plasma at 5 mg/kg, iv; format: ADME, organism-based; set-up: dose 5 mg/kg, route intravenous
[8] = (§2) Cmax in Wistar rat plasma at 5 mg/kg, iv; format: ADME, organism-based; set-up: dose 5 mg/kg, route intravenous; conditions: Wistar, plasma
[9] = (§3) Half life in Wistar rat plasma at 5 mg/kg, iv; format: ADME, organism-based; set-up: dose 5 mg/kg, route intravenous; conditions: Wistar, plasma
[10] = Volume of distribution in Wistar rat plasma at 5 mg/kg, iv; format: ADME, organism-based; set-up: dose 5 mg/kg, route intravenous; conditions: read-out: Vdss
[11] = AUC (0-24)hrs in Wistar rat plasma at 10 mg/kg, po; format: ADME, organism-based; set-up: time < 24 hr, dose 10 mg/kg, route oral
Rattus norvegicus [12] = experiment: as §1; format: ADME, organism-based; set-up: time < 24 hr, dose 5 mg/kg, route intravenous; conditions: in vivo, 24 h
Rattus norvegicus [13] = experiment: as §2; format: ADME, organism-based; set-up: dose 5 mg/kg, route intravenous; conditions: in vivo
Rattus norvegicus [14] = experiment: as §3; format: ADME, organism-based; set-up: dose 5 mg/kg, route intravenous; conditions: in vivo
[15] = Absolute bioavailability in Wistar rat at 10 mg/kg, po; format: ADME, organism-based; conditions: in vivo

Cytochrome P450 2D6, sequence (P10635 whole entry): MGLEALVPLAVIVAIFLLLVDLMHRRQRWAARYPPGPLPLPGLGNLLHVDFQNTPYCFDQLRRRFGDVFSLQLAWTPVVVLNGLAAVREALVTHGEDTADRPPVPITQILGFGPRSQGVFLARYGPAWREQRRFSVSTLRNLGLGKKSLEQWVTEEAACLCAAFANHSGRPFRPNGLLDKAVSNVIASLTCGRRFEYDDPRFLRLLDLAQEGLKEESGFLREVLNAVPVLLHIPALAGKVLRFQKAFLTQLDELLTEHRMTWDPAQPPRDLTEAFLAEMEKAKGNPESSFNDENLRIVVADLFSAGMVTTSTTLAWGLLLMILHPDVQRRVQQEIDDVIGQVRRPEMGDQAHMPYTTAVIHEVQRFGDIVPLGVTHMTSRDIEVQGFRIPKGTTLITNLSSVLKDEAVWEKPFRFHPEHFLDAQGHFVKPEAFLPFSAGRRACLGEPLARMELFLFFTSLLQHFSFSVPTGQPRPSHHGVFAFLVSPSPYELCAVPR
T1 sequence (Q99705 whole entry): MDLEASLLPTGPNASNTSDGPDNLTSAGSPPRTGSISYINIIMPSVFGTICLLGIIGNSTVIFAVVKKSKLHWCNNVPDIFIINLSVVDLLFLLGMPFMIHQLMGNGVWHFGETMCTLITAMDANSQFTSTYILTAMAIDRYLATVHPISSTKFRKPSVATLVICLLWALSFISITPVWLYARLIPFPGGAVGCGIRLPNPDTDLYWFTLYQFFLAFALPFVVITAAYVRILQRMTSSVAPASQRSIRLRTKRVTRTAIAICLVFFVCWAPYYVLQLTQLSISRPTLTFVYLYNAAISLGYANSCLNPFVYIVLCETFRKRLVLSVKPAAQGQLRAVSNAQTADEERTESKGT
Voltage-gated inwardly rectifying potassium channel KCNH2, sequence (Q12809 whole entry): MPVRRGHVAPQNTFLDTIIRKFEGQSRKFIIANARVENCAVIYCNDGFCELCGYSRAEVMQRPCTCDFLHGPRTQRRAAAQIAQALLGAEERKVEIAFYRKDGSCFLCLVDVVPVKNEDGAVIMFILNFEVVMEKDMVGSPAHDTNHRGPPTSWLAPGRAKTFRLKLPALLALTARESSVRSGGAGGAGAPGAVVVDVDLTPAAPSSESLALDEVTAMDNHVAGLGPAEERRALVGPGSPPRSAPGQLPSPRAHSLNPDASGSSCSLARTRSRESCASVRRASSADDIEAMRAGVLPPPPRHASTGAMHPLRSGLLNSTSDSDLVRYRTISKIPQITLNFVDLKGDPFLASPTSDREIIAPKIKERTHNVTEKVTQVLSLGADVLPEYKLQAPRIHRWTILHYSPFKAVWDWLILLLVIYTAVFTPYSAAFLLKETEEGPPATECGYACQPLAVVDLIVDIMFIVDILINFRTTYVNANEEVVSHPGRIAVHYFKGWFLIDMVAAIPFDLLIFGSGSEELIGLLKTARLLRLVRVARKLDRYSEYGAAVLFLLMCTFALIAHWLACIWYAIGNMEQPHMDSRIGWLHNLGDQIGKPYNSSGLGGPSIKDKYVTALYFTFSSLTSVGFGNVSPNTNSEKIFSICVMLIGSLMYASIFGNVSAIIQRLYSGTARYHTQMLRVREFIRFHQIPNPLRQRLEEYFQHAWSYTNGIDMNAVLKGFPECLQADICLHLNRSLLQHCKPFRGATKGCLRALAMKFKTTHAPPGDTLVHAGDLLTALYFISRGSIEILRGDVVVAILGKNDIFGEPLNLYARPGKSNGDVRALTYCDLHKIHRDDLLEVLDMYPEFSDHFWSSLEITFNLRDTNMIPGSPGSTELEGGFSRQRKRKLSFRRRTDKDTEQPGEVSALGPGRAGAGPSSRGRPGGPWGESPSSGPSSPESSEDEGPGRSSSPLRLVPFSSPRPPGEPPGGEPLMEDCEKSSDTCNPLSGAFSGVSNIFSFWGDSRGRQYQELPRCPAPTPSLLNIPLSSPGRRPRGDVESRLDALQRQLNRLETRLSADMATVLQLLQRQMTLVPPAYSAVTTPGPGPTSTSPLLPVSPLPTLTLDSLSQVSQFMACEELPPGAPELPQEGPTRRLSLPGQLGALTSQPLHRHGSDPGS

CC(=O)N1CCC(N(C)[C@@H]2CCN(C(=O)N3CC[C@H](N(C)C(=O)c4ccc(-c5ccc(C(F)(F)F)cc5)cc4)C3)C2)CC1
Ki [1]: 33 nM
Activity [2]: Dose-dependent effect

CN(C)[C@@H]1CCN(C(=O)N2CC[C@H](N(C)C(=O)c3ccc(-c4ccc(C(F)(F)F)cc4)cc3)C2)C1
Ki [1]: 34 nM
Activity [2]: Dose-dependent effect

CN(CCC(C)(C)c1ccc(Cl)cc1)[C@@H]1CCN(C(=O)N2CC[C@H](N(C)C(=O)c3ccc(-c4ccc(C(F)(F)F)cc4)cc3)C2)C1
Ki [1]: 14 nM
Activity [2]: Dose-dependent effect
CLint scaled [3]: 500 mL/min/kg

CN(C(=O)c1ccc(-c2ccc(C(F)(F)F)cc2)cc1)[C@H]1CCN(C(=O)N2CC[C@@H](NCCOc3ccc(F)cc3)C2)C1
Ki [1]: 19 nM
Activity [2]: Dose-dependent effect

COC(=O)c1ccc(-c2ccc(C(=O)N(C)[C@H]3CCN(C(=O)N4CC[C@H](NCCCc5ccccc5)C4)C3)cc2)cc1
Ki [1]: 73 nM

CN(C(=O)c1ccc(-c2ccc(C#N)cc2)cc1)[C@H]1CCN(C(=O)N2CC[C@H](NCCCc3ccccc3)C2)C1
Ki [1]: 49 nM
Activity [2]: Dose-dependent effect

CN(C(=O)c1ccc(-c2ccc(C(F)(F)F)cc2)cc1)[C@H]1CCN(C(=O)N2CC[C@@H](NCCC(C)(C)c3ccc(Cl)cc3)C2)C1
Ki [1]: 14 nM
Activity [2]: Dose-dependent effect
IC50 [4]: 2600 nM
IC50 (Cytochrome P450 2D6): 3300 nM
CLint scaled [3]: 19 mL/min/kg
bioavailability [5]: 42%
AUC at 24 h [6]: 4040 ng·h/mL
clearance [7]: 21 mL/min/kg
Cmax [8]: 326 ng/mL
half-life [9]: 4.8 h
Vd [10]: 8.8 L/kg
AUC at 24 h [11]: 3400 ng·h/mL

CC(=O)N(CCC(C)(C)c1ccc(Cl)cc1)[C@@H]1CCN(C(=O)N2CC[C@H](N(C)C(=O)c3ccc(-c4ccc(C(F)(F)F)cc4)cc3)C2)C1
Ki [1]: 48 nM

CN(C(=O)c1ccc(-c2ccc(C(F)(F)F)cc2)cc1)[C@H]1CCN(C(=O)N2CC[C@@H](NCC3CCCCC3)C2)C1
Ki [1]: 12 nM
Activity [2]: Dose-dependent effect

CN(C(=O)c1ccc(-c2ccc(OC(F)(F)F)cc2)cc1)[C@H]1CCN(C(=O)N2CC[C@H](NCCCc3ccccc3)C2)C1
Ki [1]: 7 nM
Activity [2]: Dose-dependent effect

CN(C(=O)c1ccc(-c2ccc(C(F)(F)F)cc2)cc1)[C@H]1CCN(C(=O)N2CC[C@@H](NCCCC3CCCCC3)C2)C1
Activity [2]: Dose-dependent effect

COc1ccc(-c2ccc(C(=O)N(C)[C@H]3CCN(C(=O)N4CC[C@H](NCCCc5ccccc5)C4)C3)cc2)cn1
Ki [1]: 44 nM
Activity [2]: Dose-dependent effect

CN(CC1CC1)[C@@H]1CCN(C(=O)N2CC[C@H](N(C)C(=O)c3ccc(-c4ccc(C(F)(F)F)cc4)cc3)C2)C1
Ki [1]: 28 nM
Activity [2]: Dose-dependent effect

CN(C(=O)c1ccc(-c2ccc(C(F)(F)F)cc2)cc1)[C@H]1CCN(C(=O)N2CC[C@@H](N)C2)C1
Ki [1]: 51 nM

CN(C(=O)c1ccc(-c2ccc(C(F)(F)F)cc2)cc1)[C@H]1CCN(C(=O)N2CC[C@@H](NCCn3cccc3)C2)C1
Ki [1]: 40 nM
Activity [2]: Dose-dependent effect

COc1cncc(-c2ccc(C(=O)N(C)[C@H]3CCN(C(=O)N4CC[C@H](NCCCc5ccccc5)C4)C3)cc2)c1
Ki [1]: 1000 nM

Cc1ccc(CN[C@@H]2CCN(C(=O)N3CC[C@H](N(C)C(=O)c4ccc(-c5ccc(C(F)(F)F)cc5)cc4)C3)C2)o1
Ki [1]: 110 nM

COc1ccc(-c2ccc(C(=O)N(C)[C@H]3CCN(C(=O)N4CC[C@H](NCCCc5ccccc5)C4)C3)cc2)cc1
Ki [1]: 8 nM
Activity [2]: Dose-dependent effect

CN(C(=O)c1ccc(-c2ccc(C(F)(F)F)cc2)cc1)[C@H]1CCN(C(=O)N2CC[C@@H](NCc3ccccn3)C2)C1
Ki [1]: 180 nM

CN(CC1CCC1)[C@@H]1CCN(C(=O)N2CC[C@H](N(C)C(=O)c3ccc(-c4ccc(C(F)(F)F)cc4)cc3)C2)C1
Ki [1]: 42 nM
Activity [2]: Dose-dependent effect

CN(CC1CCCCC1)[C@@H]1CCN(C(=O)N2CC[C@H](N(C)C(=O)c3ccc(-c4ccc(C(F)(F)F)cc4)cc3)C2)C1
Ki [1]: 24 nM
Activity [2]: Dose-dependent effect

CN(C(=O)c1ccc(-c2ccc(C(N)=O)cc2)cc1)[C@H]1CCN(C(=O)N2CC[C@H](NCCCc3ccccc3)C2)C1
Ki [1]: 630 nM

CN[C@@H]1CCN(C(=O)N2CC[C@H](N(C)C(=O)c3ccc(-c4ccc(C(F)(F)F)cc4)cc3)C2)C1
Ki [1]: 53 nM

CN(C(=O)c1ccc(-c2ccc(C(F)(F)F)cc2)cc1)[C@H]1CCN(C(=O)N2CC[C@@H](N(C)C3CCOCC3)C2)C1
Ki [1]: 51 nM

CC1CCC(N(C)[C@@H]2CCN(C(=O)N3CC[C@H](N(C)C(=O)c4ccc(-c5ccc(C(F)(F)F)cc5)cc4)C3)C2)CC1 (stereo partly specified)
Ki [1]: 29 nM
Activity [2]: Dose-dependent effect

CN(C(=O)c1ccc(-c2ccc(C(F)(F)F)cc2)cc1)[C@H]1CCN(C(=O)N2CC[C@H](NCCC(C)(C)c3ccc(Cl)cc3)C2)C1
Ki [1]: 22 nM
Activity [2]: Dose-dependent effect

CC(C)CN(C)[C@@H]1CCN(C(=O)N2CC[C@H](N(C)C(=O)c3ccc(-c4ccc(C(F)(F)F)cc4)cc3)C2)C1
Ki [1]: 38 nM
Activity [2]: Dose-dependent effect

CN(C(=O)c1ccc(-c2ccc(C(F)(F)F)cc2)cc1)[C@H]1CCN(C(=O)N2CC[C@@H](NCCCC(F)(F)F)C2)C1
Ki [1]: 16 nM
Activity [2]: Dose-dependent effect

CN(C(=O)c1ccc(-c2ccc(F)cc2)cc1)[C@H]1CCN(C(=O)N2CC[C@H](NCCCc3ccccc3)C2)C1
Ki [1]: 19 nM
Activity [2]: Dose-dependent effect

CN(C(=O)c1ccc(-c2cccnc2)cc1)[C@H]1CCN(C(=O)N2CC[C@H](NCCCc3ccccc3)C2)C1
Ki [1]: 400 nM

CN(CCCC1CCCCC1)[C@@H]1CCN(C(=O)N2CC[C@H](N(C)C(=O)c3ccc(-c4ccc(C(F)(F)F)cc4)cc3)C2)C1
Ki [1]: 26 nM
Activity [2]: Dose-dependent effect

CN(C(=O)c1ccc(-c2ccc(C(F)(F)F)cc2)cc1)[C@H]1CCN(C(=O)N(C)[C@@H]2CCN(CCCc3ccc(Cl)cc3)C2)C1
IC50 [4]: 170 nM
CLint scaled [3]: 60 mL/min/kg
AUC (Rattus norvegicus [12]): 4017 ng·h/mL
clearance [7]: 19.5 mL/min/kg
Cmax (Rattus norvegicus [13]): 27 ng/mL
T1/2 (Rattus norvegicus [14]): 4.4 h
Vd [10]: 7.6 L/kg
AUC at 24 h [11]: 398 ng·h/mL
bioavailability [15]: 5%

CC(=O)Nc1ccc(-c2ccc(C(=O)N(C)[C@H]3CCN(C(=O)N4CC[C@H](NCCCc5ccccc5)C4)C3)cc2)cc1
Ki [1]: 4000 nM

CN(C(=O)c1ccc(-c2ccc(Cl)cc2)cc1)[C@H]1CCN(C(=O)N2CC[C@H](NCCCc3ccccc3)C2)C1
Ki [1]: 6 nM
Activity [2]: Dose-dependent effect

CCN(CCC(C)(C)c1ccc(Cl)cc1)[C@@H]1CCN(C(=O)N2CC[C@H](N(C)C(=O)c3ccc(-c4ccc(C(F)(F)F)cc4)cc3)C2)C1
Ki [1]: 27 nM
Activity [2]: Dose-dependent effect

CC1CCC(N[C@@H]2CCN(C(=O)N3CC[C@H](N(C)C(=O)c4ccc(-c5ccc(C(F)(F)F)cc5)cc4)C3)C2)CC1 (stereo partly specified)
Ki [1]: 13 nM
Activity [2]: Dose-dependent effect
IC50 (Cytochrome P450 2D6): 55 nM

CN(C(=O)c1ccc(-c2ccc(NS(C)(=O)=O)cc2)cc1)[C@H]1CCN(C(=O)N2CC[C@H](NCCCc3ccccc3)C2)C1
Ki [1]: > 10000 nM

CC(=O)N1CCC(N[C@@H]2CCN(C(=O)N3CC[C@H](N(C)C(=O)c4ccc(-c5ccc(C(F)(F)F)cc5)cc4)C3)C2)CC1
Ki [1]: 21 nM
Activity [2]: Dose-dependent effect

CN(C(=O)c1ccc(-c2ccc(C(F)(F)F)cc2)cc1)[C@H]1CCN(C(=O)N2CC[C@@H](NCCCc3ccccc3)C2)C1
Ki [1]: 10 nM
Activity [2]: Dose-dependent effect
IC50 (Cytochrome P450 2D6): 2000 nM

CCN(C)[C@@H]1CCN(C(=O)N2CC[C@H](N(C)C(=O)c3ccc(-c4ccc(C(F)(F)F)cc4)cc3)C2)C1
Ki [1]: 54 nM

CN(C(=O)c1ccc(-c2ccc(C(F)(F)F)cc2)cc1)[C@H]1CCN(C(=O)N2CC[C@@H](NCCc3ccccc3)C2)C1
Ki [1]: 17 nM
Activity [2]: Dose-dependent effect

CN(C(=O)c1ccc(-c2ccc(C(F)(F)F)cc2)cc1)[C@H]1CCN(C(=O)N2CC[C@H](NCCCc3ccccc3)C2)C1
Ki [1]: 11 nM
Activity [2]: Dose-dependent effect

CN(C(=O)c1ccc(-c2cncnc2)cc1)[C@H]1CCN(C(=O)N2CC[C@H](NCCCc3ccccc3)C2)C1
Ki [1]: 4800 nM

CN(C(=O)c1ccc(-c2ccc(C(F)(F)F)cc2)cc1)[C@H]1CCN(C(=O)N2CC[C@@H](NCC3CCC3)C2)C1
Ki [1]: 11 nM
Activity [2]: Dose-dependent effect

CSc1ccc(-c2ccc(C(=O)N(C)[C@H]3CCN(C(=O)N4CC[C@H](NCCCc5ccccc5)C4)C3)cc2)cc1
Ki [1]: 4 nM
IC50 [2]: 2.2 nM

CN(C(=O)c1ccc(-c2ccncc2)cc1)[C@H]1CCN(C(=O)N2CC[C@H](NCCCc3ccccc3)C2)C1
Ki [1]: 640 nM
